The values below come from ChEMBL document CHEMBL2401672, “2-[(3aR,4R,5S,7aS)-5-{(1S)-1-[3,5-bis(trifluoromethyl)phenyl]-2-hydroxyethoxy}-4-(2-methylphenyl)octahydro-2H-isoindol-2-yl]-1,3-oxazol-4(5H)-one: a potent human NK1 receptor antagonist with multiple clearance pathways” (J Med Chem, 2013).

Series [1] is described as follows: Half life in monkey at 0.5 mg/kg, iv and 1 mg/kg, po. Type of series: ADME, organism-based, Macaca mulatta. Conditions: rhesus monkey, in vivo. A digest of the protocol:
(§1)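 Rat PK used 1 mg/kg iv and 2 mg/kg po, while dog and monkey received 0.5 mg/kg iv and 1 mg/kg po. Oral dosing was given as a solution, either in ethanol/PEG400/water (20:40:40, v/v/v) or in Inwittor 742/Tween 80, depending on the compound. Plasma CLp, Vdss, t1/2 and F% were derived from these studies.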

Series [2] can be described thus: Oral bioavailability in dog 1 mg/kg. It counts as ADME, organism-based, Canis lupus familiaris. Conditions: in vivo. In short, it runs like this:
as §1

Series [3] is described as follows: Oral bioavailability in rat at 2 mg/kg. It counts as ADME, organism-based. Particulars: in vivo. In short, it runs like this: as §1
The nature of series [4]: Volume of distribution at steady state in monkey at 0.5 mg/kg, iv and 1 mg/kg, po. Particulars: rhesus monkey, in vivo, read-out: Vdss. Type of series: ADME, organism-based, Macaca mulatta. A digest of the protocol: as §1
The nature of series [5]: Plasma clearance in monkey at 0.5 mg/kg, iv and 1 mg/kg, po. It counts as ADME, organism-based, Macaca mulatta. Particulars: rhesus monkey. In short, it runs like this: as §1
Series [6] has as its system Rhesus monkey. The experiment in a line: Ex vivo NK1 receptor occupancy in rhesus monkey brain assessed as concentration required for 90% occupancy at 67 nM plasma concentration by PET imaging analysis. Type of series: functional, Macaca mulatta.
The target of series [7] is T1, Neuromedin-K receptor (Homo sapiens, UniProt P29371).
T1 sequence (P29371 whole entry): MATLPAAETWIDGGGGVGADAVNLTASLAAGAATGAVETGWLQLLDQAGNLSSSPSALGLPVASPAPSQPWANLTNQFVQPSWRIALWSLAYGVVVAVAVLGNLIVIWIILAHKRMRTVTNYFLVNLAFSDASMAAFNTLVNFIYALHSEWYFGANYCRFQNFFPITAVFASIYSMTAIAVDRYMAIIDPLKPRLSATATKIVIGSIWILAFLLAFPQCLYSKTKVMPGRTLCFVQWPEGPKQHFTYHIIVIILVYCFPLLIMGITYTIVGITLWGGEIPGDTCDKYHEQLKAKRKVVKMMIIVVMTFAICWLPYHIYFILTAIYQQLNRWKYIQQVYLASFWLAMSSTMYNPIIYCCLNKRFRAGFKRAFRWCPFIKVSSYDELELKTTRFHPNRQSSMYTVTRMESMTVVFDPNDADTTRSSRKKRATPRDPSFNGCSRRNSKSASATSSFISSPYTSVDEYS
The experiment in a line: Binding affinity to human NK3 receptor.

In series [8] the test system is Gerbillinae. The experiment in a line: Antagonist activity at NK1 receptor in iv dosed gerbil brain assessed as inhibition of GR73632-induced foot tapping after 1 hr. It counts as functional, organism-based. A digest of the protocol: (§2)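 Gerbils received the antagonist iv 1 h before central administration of the NK1 agonist GR73632. Hind-foot tapping was scored. ID50 (mg/kg) was derived for blockade of tapping, and plasma and brain IC50 (nM) were derived from drug levels at 1 h […].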

In series [9] the target is T2, Substance-K receptor (Homo sapiens, UniProt P21452).
T2 sequence (P21452 whole entry): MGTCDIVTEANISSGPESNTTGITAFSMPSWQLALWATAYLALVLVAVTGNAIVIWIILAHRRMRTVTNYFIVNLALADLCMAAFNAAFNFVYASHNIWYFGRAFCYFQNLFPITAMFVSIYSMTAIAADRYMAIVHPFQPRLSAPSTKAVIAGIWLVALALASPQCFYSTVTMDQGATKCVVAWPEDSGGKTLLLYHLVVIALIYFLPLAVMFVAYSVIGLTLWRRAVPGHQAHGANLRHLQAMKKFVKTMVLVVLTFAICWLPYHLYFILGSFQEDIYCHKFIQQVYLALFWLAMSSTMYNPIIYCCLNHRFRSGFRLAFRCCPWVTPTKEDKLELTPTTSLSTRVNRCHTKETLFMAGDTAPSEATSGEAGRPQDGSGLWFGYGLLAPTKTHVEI
In words: Binding affinity to human NK2 receptor.

For series [10], the target named is T3, Substance-P receptor (Homo sapiens, UniProt P25103). The experiment in a line: Displacement of [125I]substance P from human NK1 receptor expressed in CHO cells in presence of human serum. It counts as cell-based. A digest of the protocol: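 Inhibition of [¹²⁵I]substance P binding to human NK1 receptor in vitro, with 50% human serum added to the binding medium; IC₅₀ (nM) derived.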
T3 sequence (P25103 whole entry): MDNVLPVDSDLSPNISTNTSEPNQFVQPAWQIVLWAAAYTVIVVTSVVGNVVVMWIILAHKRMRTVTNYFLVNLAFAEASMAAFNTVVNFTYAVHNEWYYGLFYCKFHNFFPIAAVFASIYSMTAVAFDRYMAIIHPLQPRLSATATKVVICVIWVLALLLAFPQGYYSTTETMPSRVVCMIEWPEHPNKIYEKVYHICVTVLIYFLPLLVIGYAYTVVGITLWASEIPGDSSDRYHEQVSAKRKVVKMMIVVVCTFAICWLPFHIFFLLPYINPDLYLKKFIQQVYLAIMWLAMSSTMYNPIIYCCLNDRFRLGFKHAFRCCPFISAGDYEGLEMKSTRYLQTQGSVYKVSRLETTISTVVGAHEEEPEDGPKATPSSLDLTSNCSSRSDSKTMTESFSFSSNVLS

Series [11] has as its system Gerbillinae. The experiment in a line: Antagonist activity at NK1 receptor in iv dosed gerbil assessed as inhibition of GR73632-induced foot tapping. It counts as functional, organism-based. A digest of the protocol:
as §2

The nature of series [12]: Plasma clearance in dog at 0.5 mg/kg, iv and 1 mg/kg, po. It counts as ADME, organism-based, Canis lupus familiaris. In short, it runs like this: as §1
The nature of series [13]: Oral bioavailability in monkey 1 mg/kg. Type of series: ADME, organism-based, Macaca mulatta. Particulars: rhesus monkey, in vivo. A digest of the protocol: as §1
Series [14] deals with T4, Nuclear receptor subfamily 1 group I member 2 (Homo sapiens, UniProt O75469).
T4 sequence (O75469 whole entry): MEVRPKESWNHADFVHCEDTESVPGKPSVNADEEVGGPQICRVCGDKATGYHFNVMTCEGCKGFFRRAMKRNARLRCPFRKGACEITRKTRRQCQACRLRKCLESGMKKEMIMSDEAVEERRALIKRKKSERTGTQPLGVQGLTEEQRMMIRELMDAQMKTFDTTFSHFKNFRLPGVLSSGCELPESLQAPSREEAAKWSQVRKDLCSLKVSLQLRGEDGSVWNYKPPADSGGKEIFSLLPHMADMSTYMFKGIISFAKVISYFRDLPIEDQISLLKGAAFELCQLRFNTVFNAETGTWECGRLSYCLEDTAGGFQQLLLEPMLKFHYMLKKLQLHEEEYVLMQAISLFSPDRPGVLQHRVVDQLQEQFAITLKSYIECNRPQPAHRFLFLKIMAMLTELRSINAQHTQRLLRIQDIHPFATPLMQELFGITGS
In words: Agonist activity at human PXR at 3.4 uM relative to rifampicin. In short, it runs like this: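 PXR agonism was measured in human hepatocytes with test compound at 3.4 μM, and the response was expressed as % relative to rifampicin.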

Series [15] in a line: Half life in dog at 0.5 mg/kg, iv and 1 mg/kg, po. Particulars: in vivo. It counts as ADME, organism-based, Canis lupus familiaris. In short, it runs like this:
as §1

The test system of series [16] is Rhesus monkey. In words: Ex vivo NK1 receptor occupancy in rhesus monkey brain assessed as concentration required for 50% occupancy at 13 nM plasma concentration by PET imaging analysis. It counts as functional, Macaca mulatta.
Series [17] has as its system Gerbillinae. The experiment in a line: Antagonist activity at NK1 receptor in iv dosed gerbil assessed as inhibition of GR73632-induced foot tapping after 1 hr. It counts as functional. Particulars: read-out: ID50 (the source's name). A digest of the protocol:
as §2

The nature of series [18]: Plasma clearance in rat at 1 mg/kg, iv and 2 mg/kg, po. It counts as ADME, organism-based. A digest of the protocol: as §1
Series [19] is described as follows: Half life in rat at 1 mg/kg, iv and 2 mg/kg, po. It counts as ADME, organism-based. Conditions: in vivo. In short, it runs like this: as §1
The target of series [20] is Cytochrome P450 2D6 (Homo sapiens, UniProt P10635). In words: Inhibition of human CYP2D6. Type of series: ADME.
Cytochrome P450 2D6, sequence (P10635 whole entry): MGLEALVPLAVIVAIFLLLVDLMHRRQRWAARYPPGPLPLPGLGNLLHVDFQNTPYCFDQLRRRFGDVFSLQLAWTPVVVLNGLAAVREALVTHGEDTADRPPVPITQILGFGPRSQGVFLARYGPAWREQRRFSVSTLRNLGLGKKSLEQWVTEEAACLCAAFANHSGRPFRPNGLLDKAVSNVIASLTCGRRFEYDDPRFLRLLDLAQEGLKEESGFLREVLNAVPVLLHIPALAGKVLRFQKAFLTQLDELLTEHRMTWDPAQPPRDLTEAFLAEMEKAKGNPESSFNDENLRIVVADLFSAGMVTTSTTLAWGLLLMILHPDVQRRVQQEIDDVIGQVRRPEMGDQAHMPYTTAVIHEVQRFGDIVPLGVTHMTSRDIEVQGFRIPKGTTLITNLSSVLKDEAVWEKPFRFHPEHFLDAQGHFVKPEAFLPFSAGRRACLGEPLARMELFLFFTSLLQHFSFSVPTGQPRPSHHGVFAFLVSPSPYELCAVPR
Series [21] relates to Gerbillinae. In words: Antagonist activity at NK1 receptor in iv dosed gerbil plasma assessed as inhibition of GR73632-induced foot tapping after 1 hr. It counts as functional, organism-based. In short, it runs like this:
as §2

In series [22] the target is T3, Substance-P receptor. In words: Antagonist activity at human NK1 receptor expressed in CHO cells assessed as IP1 generation measured as remaining substance P response at 100 nM.
Series [23] addresses Cytochrome P450 3A4 (Homo sapiens, UniProt P08684). In words: Inhibition of human CYP3A4. Type of series: ADME.
In series [24] the target is Cytochrome P450 2C9 (Homo sapiens, UniProt P11712). In words: Inhibition of human CYP2C9. It counts as ADME.
Cytochrome P450 2C9, sequence (P11712 whole entry): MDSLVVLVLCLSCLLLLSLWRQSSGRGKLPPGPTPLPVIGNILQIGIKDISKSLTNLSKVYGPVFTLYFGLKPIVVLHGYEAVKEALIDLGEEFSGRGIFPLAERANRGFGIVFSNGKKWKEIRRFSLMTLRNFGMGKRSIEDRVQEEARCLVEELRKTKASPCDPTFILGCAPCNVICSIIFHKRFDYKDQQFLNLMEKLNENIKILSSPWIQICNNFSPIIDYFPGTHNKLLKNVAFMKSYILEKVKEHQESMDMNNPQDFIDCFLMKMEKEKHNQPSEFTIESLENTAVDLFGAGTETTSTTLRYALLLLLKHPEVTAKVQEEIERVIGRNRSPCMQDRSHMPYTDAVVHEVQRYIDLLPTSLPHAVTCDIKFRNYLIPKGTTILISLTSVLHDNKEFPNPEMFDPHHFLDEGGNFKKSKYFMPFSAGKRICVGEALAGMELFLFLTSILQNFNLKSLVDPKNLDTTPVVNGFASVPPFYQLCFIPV
The nature of series [25]: Volume of distribution at steady state in rat at 1 mg/kg, iv and 2 mg/kg, po. It counts as ADME, organism-based. Particulars: in vivo, read-out: Vdss. A digest of the protocol: as §1
Series [26] concerns the target T5, Cytochrome P450 2C8 (Homo sapiens, UniProt P10632).
T5 sequence (P10632 whole entry): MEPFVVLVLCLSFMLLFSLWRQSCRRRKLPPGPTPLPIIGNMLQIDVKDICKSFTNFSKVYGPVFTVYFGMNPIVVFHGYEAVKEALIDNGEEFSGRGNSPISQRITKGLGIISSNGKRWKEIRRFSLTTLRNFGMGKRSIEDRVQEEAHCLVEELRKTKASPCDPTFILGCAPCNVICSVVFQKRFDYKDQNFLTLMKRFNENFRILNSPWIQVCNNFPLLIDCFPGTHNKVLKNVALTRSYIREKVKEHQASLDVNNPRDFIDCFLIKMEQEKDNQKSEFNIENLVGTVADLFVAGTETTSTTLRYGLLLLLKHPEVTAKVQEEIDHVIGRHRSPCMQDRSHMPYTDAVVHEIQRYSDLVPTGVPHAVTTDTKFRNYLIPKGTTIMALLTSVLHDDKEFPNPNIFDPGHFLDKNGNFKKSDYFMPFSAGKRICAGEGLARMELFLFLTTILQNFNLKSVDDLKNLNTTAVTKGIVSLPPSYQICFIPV
The experiment in a line: Inhibition of human CYP2C8. It counts as ADME.

Series [27] in a line: Volume of distribution at steady state in dog at 0.5 mg/kg, iv and 1 mg/kg, po. Type of series: ADME, organism-based, Canis lupus familiaris. Conditions: in vivo, read-out: Vdss. In short, it runs like this:
as §1

Series [28] in a line: Metabolic stability in human hepatocytes assessed as compound remaining at 1 uM after 24 hrs. It counts as ADME, cell-based, Hepatocyte. Particulars: read-out: Stability. A digest of the protocol:
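Tritium-labelled compound at 1 μM was incubated with cultured human hepatocytes (300 000 cells per incubation) for 24 h, followed by metabolite profiling.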

The source made the active and inactive calls. The calls are words filed in the database; no cut-off is given here.

Cytochrome P450 3A4, sequence (P08684 whole entry): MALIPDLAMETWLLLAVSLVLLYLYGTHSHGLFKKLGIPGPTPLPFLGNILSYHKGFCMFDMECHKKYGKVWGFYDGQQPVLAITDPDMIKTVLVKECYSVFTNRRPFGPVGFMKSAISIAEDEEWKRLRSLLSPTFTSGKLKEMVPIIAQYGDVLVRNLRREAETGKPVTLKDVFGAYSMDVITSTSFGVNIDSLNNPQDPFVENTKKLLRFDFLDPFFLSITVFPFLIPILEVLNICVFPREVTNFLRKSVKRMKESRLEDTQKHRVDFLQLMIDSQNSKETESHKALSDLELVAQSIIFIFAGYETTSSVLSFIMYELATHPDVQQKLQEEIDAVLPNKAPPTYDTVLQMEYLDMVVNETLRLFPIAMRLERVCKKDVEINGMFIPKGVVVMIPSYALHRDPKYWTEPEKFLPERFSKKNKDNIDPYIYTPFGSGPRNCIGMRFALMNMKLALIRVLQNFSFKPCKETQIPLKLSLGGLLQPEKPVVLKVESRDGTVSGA

What is called half-life is how long it takes for the measured level to halve. As usually defined, the bioavailability is the share of a dose that reaches the circulation, judged against a reference dose that is usually intravenous. One may read the IC50 as the concentration that gives 50% inhibition. As to `Cc1ccccc1[C@H]1[C@@H]2CN(C3=NC(=O)CO3)C[C@H]2CC[C@@H]1O[C@H](CO)c1cc(C(F)(F)F)cc(C(F)(F)F)c1`, the values for the half-life in series [1], in series [15] and in series [19] were 13 h, 11 h and 4.7 h, respectively. Besides, the values for the bioavailability in series [2], in [3] and in [13] were 38%, 92% and 66%, respectively. Also, the Vd in series [4] came out at 5.7 L/kg; in series [25] it was 3.1 L/kg; in [27], 1.2 L/kg. The clearance in series [5] stood at 8 mL/min/kg; in series [12], 1.4 mL/min/kg; in [18], 7.5 mL/min/kg. Besides, in [6], the Occ90 turned out to be 22 nM. For the same compound, the half-inhibitory concentration (IC50) is 2500 nM in [7]; 8 nM in series [8]; 7200 nM in [9]; 0.75 nM in series [10]; 61000 nM in series [20]; 5 nM in [21]. For the same compound, the results for the half-maximal inhibitory concentration (IC50) in series [23], in [24] and in series [26] were 15000 nM, 41000 nM and 21000 nM, respectively. Further, the inhibition result in [11] is “Active”. The Activity in series [14] came out at 14%. The Occ50 in series [16] is reported as 13 nM. Moreover, the ED50 in [17] worked out at 0.03 mg/kg. In [22], the residual activity was 3%. For the same compound, in series [28], the remaining at 24 h, 1 µM came to 68%.
For `C[C@@H](O[C@H]1CC[C@@H]2CN(C3=CC(=O)CC3)C[C@H]2[C@@H]1c1ccc(F)cc1)c1cc(C(F)(F)F)cc(C(F)(F)F)c1` [SERLOPITANT], the bioavailability in series [3] stood at 40%. Further, the Occ90 in [6] amounted to 67 nM. Moreover, the results for the half-inhibitory concentration (IC50) in series [7], in series [8] and in series [9] were 2400 nM, 7.7 nM and 2400 nM, respectively. In series [11], the inhibition result was “Active”. Also, the Occ50 in [16] turned out to be 9 nM. Besides, the ED50 in [17] is 0.08 mg/kg. For the same compound, the residual activity in series [22] turned out to be 5%.
